Screening results (PubChem)
miR-122 sensor: miR-122 Renilla sensor signal increase in Huh7, primary screen, miR-122 inhibitor project, cell-based, single point, plate reader; activation (reporter increase), % at 12.5 µM; Huh7 miR-122 Renilla luciferase sensor, 48 h; neutral wells = 0, positive control = 100; hit rate 0.3% among 340,000;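 active = mean replicate activation score at least 90 and every replicate individually at or above 90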;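 also: higher luciferase means less miR-122 activity so hits act as miR-122 inhibitors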
SR-BI uptake up: activators of SR-BI mediated DiI-HDL uptake, primary screen, ldlA[mSR-BI] CHO cells, DiI fluorescence | 3 h; 100 = double the neutral-control signal | AID 504775, 2011 | hit rate 0.096% among 320,000 | activation, % at 12.5 µM;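 active = mean replicate activation of at least 60% and every replicate at or above 60%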
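Test system: SR-BI-overexpressing, LDLR-lacking CHO cells. Measured by: DiI fluorescence, bottom read. Medium: Ham's F12 with 0.5% BSA, HEPES 25 mM, pH 7.4. Timing: 3 h uptake period with compound, 37 °C.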
SR-BI HDL uptake: inhibitors of SR-BI mediated HDL lipid uptake, primary screen, ldlA[mSR-BI] cells, fluorescence, single point; Scavenger receptor class B member 1 (Mus musculus), Q61009; AID 488896, 2010; ldlA[mSR-BI] CHO cells, DiI-HDL uptake fluorescence, 3 h; hit rate 0.96% among 320,000; inhibition, % at 12.5 µM;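 active = mean replicate inhibition of at least 70% and a set share of replicates each scoring 70 or more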
Target sequence (Q61009 whole entry, looked up): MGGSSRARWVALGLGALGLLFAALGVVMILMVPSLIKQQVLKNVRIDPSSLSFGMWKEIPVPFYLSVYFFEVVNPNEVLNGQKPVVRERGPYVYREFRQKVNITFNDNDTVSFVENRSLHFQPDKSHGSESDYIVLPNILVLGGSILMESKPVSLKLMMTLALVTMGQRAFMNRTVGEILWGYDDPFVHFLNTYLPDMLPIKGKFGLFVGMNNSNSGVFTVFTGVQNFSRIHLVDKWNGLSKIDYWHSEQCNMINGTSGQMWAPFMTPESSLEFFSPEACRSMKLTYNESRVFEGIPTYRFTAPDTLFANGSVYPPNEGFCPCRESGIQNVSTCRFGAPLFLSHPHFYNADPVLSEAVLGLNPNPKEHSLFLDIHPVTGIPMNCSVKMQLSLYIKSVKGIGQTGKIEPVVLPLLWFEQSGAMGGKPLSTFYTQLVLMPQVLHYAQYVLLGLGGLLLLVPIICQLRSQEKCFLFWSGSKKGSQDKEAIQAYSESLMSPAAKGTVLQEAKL
CAL PDZ FP-1: CAL PDZ peptide-binding inhibitors, primary screen, biochemical, fluorescence polarization, Cer-tagged CAL PDZ, HTS | Golgi-associated PDZ and coiled-coil motif-containing protein (Homo sapiens), Q9HD26 | purified CAL PDZ, TMR-peptide fluorescence polarization, 1 h | inhibition, % at 20 µM | hit rate 0.02% among 330,000;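 active = highest replicate inhibition of at least 40%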
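Material: tagged CAL PDZ protein CerCALP, purified; buffer or medium: sodium phosphate/NaCl buffer pH 7.4 with TCEP, IgG, Thesit; also added: fluorescent TMR peptide probe; schedule: 1 h incubation at room temperature before polarization reading; technique: fluorescence polarization from S- and P-plane intensities, G-factor corrected; control set: unlabelled peptide and DMSO controls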
CAL PDZ FP-2: untagged CAL PDZ binding inhibitors, primary screen, biochemical, fluorescence polarization, HTS. purified CAL PDZ, TMR-peptide fluorescence polarization, 1 h. hit rate 0.92% among 300,000. inhibition, % at 24.9 µM;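 active = mean inhibition of at least 30% with at least half of replicates also reaching 30%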
ARNT TACC3 PPI: disruptors of ARNT/TACC3 protein interaction, primary screen, biochemical, AlphaScreen, single concentration; Transforming acidic coiled-coil-containing protein 3 (Homo sapiens), Q9Y6A5; AlphaScreen His-ARNT PAS-B/GST-TACC3 binding, luminescence; TACC3 fragment carries E629A point mutation; inhibition, % at 9.99 µM; hit rate 0.66% among 390,000;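 active = mean inhibition of replicates at least 50% and at least half of replicates each reaching 50%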
Numbers stand for hits; i = inactive; nt = no result shown; [ ] = another dose, or the depositor's remark. Shown are actives, neighbours in structure and some others; about 2.1% of the full set was active somewhere.

SMILES | miR-122 sensor | SR-BI uptake up | SR-BI HDL uptake | CAL PDZ FP-1 | CAL PDZ FP-2 | ARNT TACC3 PPI
C[C@H]1CCCCO[C@H](CN(C)Cc2ccncc2)[C@@H](C)CN([C@@H](C)CO)C(=O)c2cc(NC(=O)Nc3ccc(F)cc3)ccc2O1 | i | nt | nt | nt | nt | i
O=C(NNS(=O)(=O)c1ccccc1[N+](=O)[O-])c1cccc(Br)c1 | i | i | i | i | 51 | i
COc1ccccc1C=NNc1nc(C)cc(=O)[nH]1 | nt | i | i | i | i | i
O=C(COC(=O)c1cccc(OC(F)F)c1)NC1CCCC1 | i | i | i | nt | 42 | i
COCCNC(=O)C[C@H]1C[C@H]2c3cc(N(C)C)ccc3O[C@H]2[C@@H](CO)O1 | i | nt | nt | nt | nt | nt
COCc1cn(CC[C@@H]2CC[C@H](NC(=O)c3ccccc3)[C@@H](CO)O2)nn1 | nt | nt | nt | nt | nt | i
CN=c1scc(-c2cccs2)n1/N=C/c1ccccc1O | nt | i | i | i | i | i
CC(C)(C)c1nnc(N/N=C/c2cc(Br)ccc2O)n(N)c1=O | i | i | 115 | i | nt | 58
COc1ccccc1CN1CCNC(=O)C1CC(=O)NCc1c(C)n[nH]c1C (stereo not drawn) | nt | i | i | nt | 51 | i
Cc1cccc(-c2nnc(SCC(=O)NC3CCCC3)o2)c1 | i | i | i | i | 86 | nt
C/C(CCc1ccc2c(c1)OCO2)=N\NC(=S)NC(C)C | i | i | 77 | i | i | i
Cc1[nH]n(-c2ccccc2)c(=O)c1/C=N/n1c(C)nc2ccccc2c1=O | i | i | i | i | i | 31
Cc1cccc(C(=O)OC(C)C(=O)N2CCc3ccccc3C2)c1C (stereo not drawn) | nt | i | i | i | 52 | i
O=C(Nc1cccc(C(F)(F)F)c1)c1ccc2nc(-c3ccco3)c(-c3ccco3)nc2c1 | i | i | 82 | i | i | nt
C[C@H]1CN([C@@H](C)CO)C(=O)Cc2cc(NC(=O)Cn3cnnn3)ccc2O[C@H]1CN(C)CC1CCCCC1 | i | nt | nt | nt | nt | i
CCCNC(=O)C[C@H]1CC[C@H]2[C@H](COc3ccc(NC(=O)Cc4cccs4)cc3C(=O)N2C)O1 | 167[16.7 µM] | nt | nt | nt | nt | i
CN(C)S(=O)(=O)c1cccc(NC(=O)/C=C/c2ccccc2[N+](=O)[O-])c1 | nt | i | 75 | i | i | i
C[C@H]1CN([C@@H](C)CO)C(=O)c2cc(NS(=O)(=O)c3cn(C)cn3)ccc2O[C@@H]1CN(C)C(=O)Nc1ccc(C(F)(F)F)cc1 | i | nt | nt | nt | nt | i
COc1ccc(-c2sc3ccccc3c2/C=C/c2ccc(OC)c(OC)c2)cc1 | i | i | 82 | i | i | i
COc1ccc(CC(=O)Nc2ccc(/C(C)=N/NC(=O)c3ccc(OC)cc3OC)cc2)cc1 | nt | i | 74.5 | i | i | i
CCCN1C[C@@H](C)[C@@H](OC)CN(C)C(=O)c2ccc(NC(=O)C3CC3)cc2OC[C@H]1C | nt | nt | nt | nt | nt | i
CC(C)COc1ccc(-c2nn(-c3ccccc3)cc2/C=C2/SC(=S)N(CC(=O)O)C2=O)cc1 | i | i | i | i | i | i
COc1ccc(-c2[nH]ncc2CNC(C)CCn2cccn2)cc1F (stereo not drawn) | i | i | i | i | 51.0 | i
CCOC(=O)N1CCN(C(=O)c2ccc3c(=O)n(-c4ccc(OC)cc4OC)c(=S)[nH]c3c2)CC1 | i | i | i | i | 82 | i
CCN(CC)S(=O)(=O)c1ccc(N2CC(C(=O)NCCC3=CCCCC3)CC2=O)cc1 (stereo not drawn) | i | i | i | i | 45 | i
